Experimental data taken from ChEMBL document CHEMBL1135728, “Bis(1H-2-indolyl)methanones as a novel class of inhibitors of the platelet-derived growth factor receptor kinase” (J Med Chem, 2002).

Legend:
[1] = target: Platelet-derived growth factor receptor (Homo sapiens, UniProt P09619+P16234); test: Antitumor activity measured by the inhibition of platelet-derived growth factor receptor autophosphorylation in intact Swiss 3T3 cells; type: cell-based
How it was run: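 Quiescent Swiss 3T3 fibroblasts moved to serum-free DMEM and exposed to compound in DMSO (final 1%) for 2 h. They were then stimulated with 100 ng/mL human recombinant PDGF-BB for 10 min at room temperature and lysed. Autophosphorylation was read by immunoblotting. Four to eight concentrations were tested across 2 orders of magnitude, and IC50 came from curve fitting over three independent experiments.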

[2] = target: Proto-oncogene tyrosine-protein kinase Src (Homo sapiens, UniProt P12931); test: Inhibition of Src protein tyrosine kinase
How it was run: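 Src-dependent tyrosine phosphorylation was measured in intact src-transformed NIH3T3 fibroblasts, with immunoblot read-out.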

[3] = target: T1, Protein kinase C epsilon type (Homo sapiens, UniProt Q02156); test: Inhibition of His-tagged Protein kinase C epsilon over-expressed in COS7 cells; type: cell-based, COS-7
T1 sequence (Q02156 whole entry): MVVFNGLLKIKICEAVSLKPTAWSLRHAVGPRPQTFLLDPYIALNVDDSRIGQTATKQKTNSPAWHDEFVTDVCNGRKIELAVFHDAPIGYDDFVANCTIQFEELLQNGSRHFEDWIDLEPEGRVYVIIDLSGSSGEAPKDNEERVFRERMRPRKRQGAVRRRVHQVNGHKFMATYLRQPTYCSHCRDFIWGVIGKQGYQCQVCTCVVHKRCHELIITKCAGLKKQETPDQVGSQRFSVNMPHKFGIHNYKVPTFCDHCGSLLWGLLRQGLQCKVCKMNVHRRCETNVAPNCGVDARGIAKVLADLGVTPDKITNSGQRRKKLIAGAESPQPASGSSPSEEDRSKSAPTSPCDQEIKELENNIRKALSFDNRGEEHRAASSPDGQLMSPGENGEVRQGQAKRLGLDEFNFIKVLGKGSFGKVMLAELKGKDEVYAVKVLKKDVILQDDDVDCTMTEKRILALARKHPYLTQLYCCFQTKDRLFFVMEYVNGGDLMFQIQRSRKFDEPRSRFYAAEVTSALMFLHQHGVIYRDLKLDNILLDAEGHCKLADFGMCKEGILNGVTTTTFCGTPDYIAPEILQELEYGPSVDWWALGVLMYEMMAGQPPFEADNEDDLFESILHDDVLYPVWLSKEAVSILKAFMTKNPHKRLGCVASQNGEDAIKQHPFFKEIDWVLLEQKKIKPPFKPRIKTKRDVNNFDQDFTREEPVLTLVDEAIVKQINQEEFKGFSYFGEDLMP
How it was run: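 RGS-His6-tagged PKC was transiently expressed in COS-7 cells, purified on Ni-NTA agarose and eluted with 500 mM imidazole. Reactions ran 10 min at 30 °C; phosphocellulose binding and scintillation counting gave the read-out.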

[4] = Inhibition of Protein kinase C isoforms epsilon and iota in vitro phosphorylation
How it was run: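 RGS-His6-tagged PKC isoforms were expressed transiently in COS-7 cells and purified from lysate on Ni-NTA, with imidazole elution. Reactions ran 10 min at 30 °C, and phosphocellulose-bound radioactivity was counted.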

[5] = target: Platelet-derived growth factor receptor alpha (Homo sapiens, UniProt P16234); test: Inhibition of Platelet-derived growth factor receptor alpha autophosphorylation in PAE cells; type: cell-based, Sus scrofa
How it was run: (§1)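 Porcine aortic endothelial cells expressing human PDGF α- or β-receptor were used. Receptor autophosphorylation in the intact cells was read by immunoblotting.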

[6] = target: T2, Beta-adrenergic receptor kinase 1 (Homo sapiens, UniProt P25098); test: Inhibition of G-protein coupled receptor kinase 2 (GRK2) in vitro phosphorylation
T2 sequence (P25098 whole entry): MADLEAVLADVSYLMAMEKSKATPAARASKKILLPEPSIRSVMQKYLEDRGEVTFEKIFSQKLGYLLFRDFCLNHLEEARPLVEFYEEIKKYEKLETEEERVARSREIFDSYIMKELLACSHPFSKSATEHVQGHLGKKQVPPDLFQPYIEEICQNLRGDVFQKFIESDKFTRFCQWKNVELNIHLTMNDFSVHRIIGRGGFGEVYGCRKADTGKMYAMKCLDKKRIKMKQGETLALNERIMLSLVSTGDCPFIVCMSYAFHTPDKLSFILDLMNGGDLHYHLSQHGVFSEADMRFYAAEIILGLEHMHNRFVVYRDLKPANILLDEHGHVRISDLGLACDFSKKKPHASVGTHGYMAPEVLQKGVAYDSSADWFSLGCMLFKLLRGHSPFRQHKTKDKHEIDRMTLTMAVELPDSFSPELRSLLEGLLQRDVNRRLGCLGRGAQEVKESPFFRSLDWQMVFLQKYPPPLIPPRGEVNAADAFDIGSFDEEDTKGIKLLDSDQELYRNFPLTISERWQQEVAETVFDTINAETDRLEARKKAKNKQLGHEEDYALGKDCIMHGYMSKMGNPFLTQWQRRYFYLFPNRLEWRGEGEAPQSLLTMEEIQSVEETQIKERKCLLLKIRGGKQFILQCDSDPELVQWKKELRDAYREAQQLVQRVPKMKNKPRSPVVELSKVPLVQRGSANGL
How it was run: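 GRK2 was assayed in vitro using lysates of GRK2-overexpressing 293 cells as the kinase source. Rhodopsin purified from bovine rod outer segments served as substrate.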

[7] = target: T3, Platelet-derived growth factor receptor beta (Homo sapiens, UniProt P09619); test: Inhibition of purified Platelet-derived growth factor receptor beta kinase activity
How it was run: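 PDGFβ-receptor kinase was purified from membranes of a receptor-overexpressing cell line. Inhibition was tested in an in vitro autophosphorylation assay at 10 µM ATP.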

[8] = target: T3, Platelet-derived growth factor receptor beta; test: Inhibition of Platelet-derived growth factor receptor beta autophosphorylation in PAE cells; type: cell-based, Sus scrofa; how it was run: as §1
[9] = target: Epidermal growth factor receptor (Homo sapiens, UniProt P00533); test: Inhibition of Epidermal growth factor receptor autophosphorylation in A431 cells; type: cell-based, A-431
How it was run: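 A431 cells, starved overnight in serum-free medium, were exposed to compound for 2 h and then stimulated with 100 ng/mL EGF for 10 min. Cells were extracted in lysis buffer (Hepes pH 7.5, 1% Triton), and EGFR tyrosine autophosphorylation was read by immunoblotting.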

[10] = target: Fibroblast growth factor receptor 1 (Homo sapiens, UniProt P11362); test: Inhibition of Fibroblast growth factor receptor 1 autophosphorylation in PAE cells; type: cell-based, Sus scrofa
[11] = target: T3, Platelet-derived growth factor receptor beta; test: Inhibition of Platelet-derived growth factor receptor beta kinase activity in Sf9-expressed GST-fusion protein
How it was run: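 A constitutively active GST fusion of the PDGFβ-receptor cytoplasmic domain was expressed in Sf9 cells. The isolated fusion protein was tested in an in vitro autophosphorylation assay at 10 µM ATP.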

T3 sequence (P09619 whole entry): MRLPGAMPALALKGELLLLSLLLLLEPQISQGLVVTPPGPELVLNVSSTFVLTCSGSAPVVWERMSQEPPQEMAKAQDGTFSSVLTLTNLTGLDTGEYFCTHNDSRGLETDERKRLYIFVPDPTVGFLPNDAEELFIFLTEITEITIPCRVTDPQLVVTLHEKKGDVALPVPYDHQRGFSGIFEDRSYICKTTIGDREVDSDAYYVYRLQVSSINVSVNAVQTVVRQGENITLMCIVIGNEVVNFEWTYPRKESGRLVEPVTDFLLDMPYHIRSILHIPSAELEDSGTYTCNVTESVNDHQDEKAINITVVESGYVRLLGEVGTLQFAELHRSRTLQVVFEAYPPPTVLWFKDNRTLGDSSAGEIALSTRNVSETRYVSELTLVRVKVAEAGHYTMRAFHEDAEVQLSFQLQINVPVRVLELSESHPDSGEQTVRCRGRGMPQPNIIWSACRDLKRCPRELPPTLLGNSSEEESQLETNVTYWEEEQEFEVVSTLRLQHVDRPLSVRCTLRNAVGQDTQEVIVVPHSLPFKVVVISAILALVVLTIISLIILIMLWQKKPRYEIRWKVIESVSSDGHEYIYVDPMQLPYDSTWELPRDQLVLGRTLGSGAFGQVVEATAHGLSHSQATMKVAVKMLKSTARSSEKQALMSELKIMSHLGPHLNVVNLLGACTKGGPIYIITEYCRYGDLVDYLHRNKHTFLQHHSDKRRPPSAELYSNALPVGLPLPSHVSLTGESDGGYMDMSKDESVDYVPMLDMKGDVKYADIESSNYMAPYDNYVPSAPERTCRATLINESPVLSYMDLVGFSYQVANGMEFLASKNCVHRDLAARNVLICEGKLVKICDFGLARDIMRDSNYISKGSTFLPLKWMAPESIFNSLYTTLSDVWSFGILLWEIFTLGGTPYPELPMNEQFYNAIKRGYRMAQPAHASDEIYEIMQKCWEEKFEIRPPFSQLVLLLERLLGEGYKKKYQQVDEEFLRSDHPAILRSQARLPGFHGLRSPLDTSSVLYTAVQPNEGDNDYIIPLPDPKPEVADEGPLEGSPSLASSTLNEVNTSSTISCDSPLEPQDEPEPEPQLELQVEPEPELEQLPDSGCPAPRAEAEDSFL
Chain of Proto-oncogene tyrosine-protein kinase Src (P12931 2-536 limits assumed): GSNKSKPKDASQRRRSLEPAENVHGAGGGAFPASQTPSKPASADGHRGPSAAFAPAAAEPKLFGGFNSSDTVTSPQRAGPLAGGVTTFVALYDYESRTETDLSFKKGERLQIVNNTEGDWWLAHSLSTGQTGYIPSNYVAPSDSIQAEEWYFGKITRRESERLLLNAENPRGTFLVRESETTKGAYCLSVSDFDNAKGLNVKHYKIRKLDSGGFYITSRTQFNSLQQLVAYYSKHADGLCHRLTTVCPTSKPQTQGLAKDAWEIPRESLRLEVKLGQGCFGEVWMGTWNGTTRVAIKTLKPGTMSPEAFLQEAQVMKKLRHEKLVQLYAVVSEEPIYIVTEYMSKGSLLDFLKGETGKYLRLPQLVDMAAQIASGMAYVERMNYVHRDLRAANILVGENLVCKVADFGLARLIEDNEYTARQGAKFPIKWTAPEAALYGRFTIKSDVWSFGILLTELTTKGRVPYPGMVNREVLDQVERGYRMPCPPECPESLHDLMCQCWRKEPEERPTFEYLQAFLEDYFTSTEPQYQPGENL
Chain of Platelet-derived growth factor receptor alpha (P16234 whole entry): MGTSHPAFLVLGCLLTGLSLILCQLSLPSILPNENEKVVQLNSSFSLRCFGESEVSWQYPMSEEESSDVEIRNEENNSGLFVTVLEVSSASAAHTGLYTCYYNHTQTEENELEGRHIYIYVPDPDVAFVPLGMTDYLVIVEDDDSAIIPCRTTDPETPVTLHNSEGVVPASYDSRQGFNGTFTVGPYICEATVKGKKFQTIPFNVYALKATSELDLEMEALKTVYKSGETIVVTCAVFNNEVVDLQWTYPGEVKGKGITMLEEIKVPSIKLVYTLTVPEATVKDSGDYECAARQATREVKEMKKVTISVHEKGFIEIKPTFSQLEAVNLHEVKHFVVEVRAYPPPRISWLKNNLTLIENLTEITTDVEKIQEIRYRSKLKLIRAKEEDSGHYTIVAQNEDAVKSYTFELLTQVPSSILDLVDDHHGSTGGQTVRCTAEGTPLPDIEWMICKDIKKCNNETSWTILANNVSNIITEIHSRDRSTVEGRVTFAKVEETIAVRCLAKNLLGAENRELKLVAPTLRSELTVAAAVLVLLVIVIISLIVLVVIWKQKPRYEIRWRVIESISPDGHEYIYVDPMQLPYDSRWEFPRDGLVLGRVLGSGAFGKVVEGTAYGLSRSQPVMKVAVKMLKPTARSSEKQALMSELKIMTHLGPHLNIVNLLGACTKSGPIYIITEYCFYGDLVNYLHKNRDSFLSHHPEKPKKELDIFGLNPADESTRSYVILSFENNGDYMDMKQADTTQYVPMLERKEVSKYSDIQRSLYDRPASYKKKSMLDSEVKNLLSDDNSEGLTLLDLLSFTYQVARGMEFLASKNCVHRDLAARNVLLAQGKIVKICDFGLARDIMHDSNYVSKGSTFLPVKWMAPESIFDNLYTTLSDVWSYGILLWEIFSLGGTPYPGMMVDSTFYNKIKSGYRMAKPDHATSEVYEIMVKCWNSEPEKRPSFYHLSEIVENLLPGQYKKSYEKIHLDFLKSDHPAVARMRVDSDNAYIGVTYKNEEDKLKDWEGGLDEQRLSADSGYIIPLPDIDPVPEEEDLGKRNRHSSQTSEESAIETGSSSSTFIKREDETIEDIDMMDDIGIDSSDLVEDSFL
Chain of Fibroblast growth factor receptor 1 (P11362 whole entry, the tested form may be a part): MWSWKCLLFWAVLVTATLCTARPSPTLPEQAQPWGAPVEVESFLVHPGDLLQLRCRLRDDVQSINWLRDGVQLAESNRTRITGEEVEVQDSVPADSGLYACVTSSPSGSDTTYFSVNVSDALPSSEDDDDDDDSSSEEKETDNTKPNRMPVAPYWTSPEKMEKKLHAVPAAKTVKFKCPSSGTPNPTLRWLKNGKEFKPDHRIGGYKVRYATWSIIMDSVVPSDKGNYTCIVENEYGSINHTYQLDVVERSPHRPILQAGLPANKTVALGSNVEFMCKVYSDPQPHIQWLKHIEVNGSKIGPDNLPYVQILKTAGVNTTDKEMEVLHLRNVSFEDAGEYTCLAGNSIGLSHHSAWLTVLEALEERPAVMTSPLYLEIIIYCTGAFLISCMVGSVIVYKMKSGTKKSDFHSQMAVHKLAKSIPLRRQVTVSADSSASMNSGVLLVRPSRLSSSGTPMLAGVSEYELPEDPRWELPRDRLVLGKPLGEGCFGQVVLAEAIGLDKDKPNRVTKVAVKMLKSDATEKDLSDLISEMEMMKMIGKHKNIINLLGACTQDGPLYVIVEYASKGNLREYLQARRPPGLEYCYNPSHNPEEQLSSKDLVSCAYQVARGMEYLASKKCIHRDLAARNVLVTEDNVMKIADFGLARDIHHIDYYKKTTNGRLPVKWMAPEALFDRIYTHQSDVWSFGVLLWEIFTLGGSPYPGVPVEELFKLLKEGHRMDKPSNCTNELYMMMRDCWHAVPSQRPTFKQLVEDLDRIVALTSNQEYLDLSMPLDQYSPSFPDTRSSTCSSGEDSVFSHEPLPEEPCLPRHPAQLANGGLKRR
Chain of Epidermal growth factor receptor (P00533 whole entry): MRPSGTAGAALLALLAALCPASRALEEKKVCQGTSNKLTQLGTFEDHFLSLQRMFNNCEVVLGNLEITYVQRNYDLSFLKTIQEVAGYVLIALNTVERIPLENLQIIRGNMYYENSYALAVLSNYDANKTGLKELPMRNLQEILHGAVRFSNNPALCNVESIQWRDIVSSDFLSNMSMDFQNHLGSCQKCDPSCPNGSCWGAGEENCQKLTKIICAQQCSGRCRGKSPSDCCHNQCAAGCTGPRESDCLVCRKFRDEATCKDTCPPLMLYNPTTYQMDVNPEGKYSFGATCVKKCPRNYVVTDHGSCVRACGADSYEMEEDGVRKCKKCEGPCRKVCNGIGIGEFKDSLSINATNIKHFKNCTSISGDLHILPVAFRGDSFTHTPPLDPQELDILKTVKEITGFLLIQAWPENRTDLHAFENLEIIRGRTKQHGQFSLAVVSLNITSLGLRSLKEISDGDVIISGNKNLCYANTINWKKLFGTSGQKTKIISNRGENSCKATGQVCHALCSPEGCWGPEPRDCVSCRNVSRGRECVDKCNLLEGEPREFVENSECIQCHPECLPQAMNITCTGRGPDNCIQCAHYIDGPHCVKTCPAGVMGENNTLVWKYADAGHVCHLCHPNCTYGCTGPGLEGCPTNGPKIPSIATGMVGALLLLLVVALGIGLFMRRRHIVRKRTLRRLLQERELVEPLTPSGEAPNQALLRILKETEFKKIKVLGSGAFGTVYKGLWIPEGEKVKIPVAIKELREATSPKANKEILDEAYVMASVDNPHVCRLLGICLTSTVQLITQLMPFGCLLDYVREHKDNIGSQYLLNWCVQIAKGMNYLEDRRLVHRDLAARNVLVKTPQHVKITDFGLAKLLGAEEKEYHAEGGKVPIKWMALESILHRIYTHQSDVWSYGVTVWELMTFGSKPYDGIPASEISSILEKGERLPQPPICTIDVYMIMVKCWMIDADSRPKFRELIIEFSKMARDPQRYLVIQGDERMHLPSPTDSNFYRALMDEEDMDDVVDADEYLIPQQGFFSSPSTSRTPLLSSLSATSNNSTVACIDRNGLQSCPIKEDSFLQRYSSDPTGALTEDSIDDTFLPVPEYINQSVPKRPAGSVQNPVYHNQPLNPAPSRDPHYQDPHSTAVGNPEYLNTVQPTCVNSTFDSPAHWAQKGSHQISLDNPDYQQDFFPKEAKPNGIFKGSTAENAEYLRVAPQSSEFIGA

Row | Structure (SMILES) | IC50 [1] | further results
1 | CCCC(=O)Oc1ccc2[nH]c(C(=O)c3cc4ccccc4[nH]3)cc2c1 | 1100 nM | –
2 | O=C(c1cc2ccccc2[nH]1)c1cc2cc(OC(=O)c3ccco3)ccc2[nH]1 | 600 nM | –
3 | CCOc1ccc2[nH]c(C(=O)c3cc4ccccc4[nH]3)cc2c1 | 2300 nM | –
4 | COc1ccc2[nH]c(C(=O)c3cc4ccccc4s3)cc2c1 | 1000 nM | –
5 | CC(Oc1ccc2[nH]c(C(=O)c3cc4ccccc4[nH]3)cc2c1)c1ccccc1 (stereo not drawn) | > 30000 nM | –
6 | O=C(c1cc2ccccc2[nH]1)c1cc2cc(OCCN3CCOCC3)ccc2[nH]1 | 2500 nM | –
7 | O=C(Oc1ccc2[nH]c(C(=O)c3cc4ccccc4[nH]3)cc2c1)c1ccc(-c2ccccc2)cc1 | 1700 nM | –
8 | CN(C)CCOc1ccc2[nH]c(C(=O)c3cc4ccccc4[nH]3)cc2c1 | 800 nM | –
9 | CCOc1ccc(C(=O)Oc2ccc3[nH]c(C(=O)c4cc5ccccc5[nH]4)cc3c2)cc1 | 1300 nM | –
10 | O=C(Oc1ccc2[nH]c(C(=O)c3cc4ccccc4[nH]3)cc2c1)c1ccc2ccccc2n1 | 400 nM | –
11 | COc1cccc2cc(C(=O)c3cc4ccccc4[nH]3)[nH]c12 | > 30000 nM | –
12 | O=C(c1cc2ccccc2[nH]1)c1cc2cc(OCC3CCCCC3)ccc2[nH]1 | > 30000 nM | –
13 | O=C(Oc1ccc2[nH]c(C(=O)c3cc4ccccc4[nH]3)cc2c1)c1ccc([N+](=O)[O-])cc1 | 900 nM | –
14 | O=C(c1cc2ccccc2[nH]1)c1cc2cc(OC(=O)c3ccccc3C(=O)c3ccccc3)ccc2[nH]1 | > 30000 nM | –
15 | Cc1ccc2[nH]c(C(=O)c3cc4ccccc4[nH]3)cc2c1 | 7500 nM | –
16 | COc1ccc(C(=O)Oc2ccc3[nH]c(C(=O)c4cc5ccccc5[nH]4)cc3c2)cc1 | 3200 nM | –
17 | O=C(c1cc2ccccc2[nH]1)c1cc2cc(OCc3ccccc3)ccc2[nH]1 | 10000 nM | –
18 | O=C(/C=C/c1ccccc1)Oc1ccc2[nH]c(C(=O)c3cc4ccccc4[nH]3)cc2c1 | 3400 nM | –
19 | O=C(c1cc2ccccc2[nH]1)c1cc2cc(OC(=O)C(c3ccccc3)c3ccccc3)ccc2[nH]1 | > 30000 nM | –
20 | O=C(Oc1ccc2[nH]c(C(=O)c3cc4ccccc4[nH]3)cc2c1)c1cccc(Oc2ccccc2)c1 | > 30000 nM | –
21 | O=C(c1cc2ccccc2[nH]1)c1cc2cc(OC(=O)C3CC3)ccc2[nH]1 | 9100 nM | –
22 | O=C(Cc1cccs1)Oc1ccc2[nH]c(C(=O)c3cc4ccccc4[nH]3)cc2c1 | 800 nM | –

Row | Structure (SMILES) | IC50 [1] | further results
23 | O=C(Oc1ccc2[nH]c(C(=O)c3cc4ccccc4[nH]3)cc2c1)c1ccccc1 | 800 nM | –
24 | COc1ccc2[nH]c(C(=O)c3cc4ccccc4[nH]3)cc2c1 | 300 nM | –
25 | O=C(CCc1ccccc1)Oc1ccc2[nH]c(C(=O)c3cc4ccccc4[nH]3)cc2c1 | 1200 nM | –
26 | COc1ccc2[nH]c(C(=O)c3cc4cc(OC)ccc4[nH]3)cc2c1 | 10000 nM | –
27 | O=C(c1cc2ccccc2[nH]1)c1cc2cc(OCCCCCI)ccc2[nH]1 | > 20000 nM | –
28 | O=C(c1cc2ccccc2[nH]1)c1cc2cc(OC(=O)c3ccccc3Cl)ccc2[nH]1 | 4600 nM | –
29 | COc1cc(C(=O)Oc2ccc3[nH]c(C(=O)c4cc5ccccc5[nH]4)cc3c2)cc(OC)c1OC | 4100 nM | –
30 | O=C(c1cc2ccccc2[nH]1)c1cc2cc(OC(=O)c3ccccc3Oc3ccccc3)ccc2[nH]1 | > 30000 nM | –
31 | COc1cccc(CC(=O)Oc2ccc3[nH]c(C(=O)c4cc5ccccc5[nH]4)cc3c2)c1 | 1000 nM | –
32 | O=C(Oc1ccc2[nH]c(C(=O)c3cc4ccccc4[nH]3)cc2c1)c1cccnc1 | 1000 nM | –
33 | O=C(c1cc2ccccc2[nH]1)c1cc2cc(OC(=O)C3CCC3)ccc2[nH]1 | 9100 nM | –
34 | CC(=O)OC(C(=O)Oc1ccc2[nH]c(C(=O)c3cc4ccccc4[nH]3)cc2c1)c1ccccc1 (stereo not drawn) | 900 nM | –
35 | O=C(c1cc2ccccc2s1)c1cc2ccccc2s1 | > 30000 nM | –
36 | CC(=O)Oc1ccc2[nH]c(C(=O)c3cc4ccccc4[nH]3)cc2c1 | 300 nM | IC50 [2]: > 30000 nM; IC50 [3]: > 100000 nM; IC50 [4]: 17000 nM; IC50 [5]: 100 nM; IC50 [6]: > 100000 nM; IC50 [7]: 300 nM; IC50 [8]: 4900 nM; IC50 [9]: > 30000 nM; IC50 [10]: 200 nM; IC50 [11]: 70 nM
37 | O=C(c1cc2ccccc2[nH]1)c1cc2cc(OCCN3CCCCC3)ccc2[nH]1 | 800 nM | –
38 | COc1ccc2cc(C(=O)c3cc4ccccc4[nH]3)[nH]c2c1 | 300 nM | –
39 | CN(C)CCCOc1ccc2[nH]c(C(=O)c3cc4ccccc4[nH]3)cc2c1 | 3200 nM | –
40 | CC(=O)Oc1ccccc1C(=O)Oc1ccc2[nH]c(C(=O)c3cc4ccccc4[nH]3)cc2c1 | 2200 nM | –
41 | CCC(=O)Oc1ccc2[nH]c(C(=O)c3cc4ccccc4[nH]3)cc2c1 | 900 nM | –
42 | O=C(c1cc2ccccc2[nH]1)c1cc2cc(O)ccc2[nH]1 | 200 nM | IC50 [2]: > 30000 nM; IC50 [3]: > 30000 nM; IC50 [4]: > 100000 nM; IC50 [5]: 1000 nM; IC50 [7]: 90 nM; IC50 [8]: 200 nM; IC50 [9]: > 30000 nM; IC50 [10]: > 10000 nM; IC50 [11]: 600 nM
43 | O=C(c1cc2ccccc2[nH]1)c1cc2cc(OCCCCI)ccc2[nH]1 | 5000 nM | –
44 | COc1ccc2[nH]c(C(=O)c3cc4ccccc4o3)cc2c1 | 4000 nM | –
